Source: PubChem BioAssay
HTRA1 inhibitor = HTRA1 (human) protease inhibition | Q92743 | recombinant HTRA1, FP-rhodamine activity-based probe, fluorescence polarization | inhibition, % at 5.96 µM | 340,000 compounds, 0.5% hits; in the data active = inhibition above about 36%
TCR-CD3 inh = blocks the human TCR-CD3 interaction; 360,000 compounds, 0.37% hits; inhibition, % at 9.4 µM; TAMRA-labeled TCR probe fluorescence, biochemical; AID 651800; in the data active = inhibition above about 19%;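 also: recombinant mutant TCR 2C K166C tagged with TAMRA read by polarization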
SIAE inh = human SIAE inhibition, primary screen. Q9HAT2. SIAE FP-Rh probe binding, fluorescence polarization. inhibition, % at 9.66 µM. 370,000 compounds, 0.69% hits;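 active = inhibition above a cutoff: mean of compounds within the control limits plus 3 SD of those, cut at about 17% in these data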
Target sequence (Q9HAT2 whole entry, looked up): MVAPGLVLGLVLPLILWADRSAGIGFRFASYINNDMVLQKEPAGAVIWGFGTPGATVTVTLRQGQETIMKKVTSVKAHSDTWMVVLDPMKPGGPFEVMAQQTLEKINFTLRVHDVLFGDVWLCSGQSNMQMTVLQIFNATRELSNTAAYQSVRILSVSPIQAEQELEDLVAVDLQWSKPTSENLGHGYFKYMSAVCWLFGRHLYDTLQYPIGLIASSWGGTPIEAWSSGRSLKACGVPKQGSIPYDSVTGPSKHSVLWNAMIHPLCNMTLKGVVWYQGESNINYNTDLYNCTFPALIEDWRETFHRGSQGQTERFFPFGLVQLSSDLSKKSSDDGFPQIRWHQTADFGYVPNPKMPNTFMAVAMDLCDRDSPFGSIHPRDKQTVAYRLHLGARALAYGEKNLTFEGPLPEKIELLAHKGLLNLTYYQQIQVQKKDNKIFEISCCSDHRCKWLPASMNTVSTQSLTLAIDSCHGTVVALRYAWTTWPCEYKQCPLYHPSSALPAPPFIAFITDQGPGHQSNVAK
PRMT1 FP inh = blocks human protein arginine methyltransferase 1. Q99873. recombinant PRMT1, activity-based probe fluorescence polarization. inhibition, % at 2.79 µM. 370,000 compounds, 1.3% hits. AID 652257;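 active = inhibition above about 21% made by adding two undisclosed values, limit read from the data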
ABHD4 inh = inhibitors of mouse ABHD4; inhibition, % at 8.92 µM; 370,000 compounds, 0.54% hits; AID 720543; purified mABHD4, FP-Rh probe fluorescence polarization;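 active = inhibition exceeding the mean over every tested compound plus 3 SD, cut at about 30% in these data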
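System: mouse ABHD4 enzyme, wild type / Medium: HEPES pH 7.0, NaCl, Pluronic buffer / Reagent: FP-Rh activity-based fluorescent probe / Control set: S159A mutant high control, sample median low control / Detection: fluorescence polarization with parallel and perpendicular emission, 525/598 nm / Schedule: 45 min + 60 min at 25 °C / Compound dosing: 8.92 µM, single dose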
rCAG RNA binder = binds r(CAG) RNA repeats; r(CAG) RNA repeat, TO-PRO-1 dye displacement fluorescence; inhibition, % at 3 µM; 370,000 compounds, 1.3% hits; AID 651821;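 active = inhibition above the plate cutoff, the mean of all test compounds on that plate plus 3 SD, cut at about 35% in these data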;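 also: higher means more dye released from RNA so lower well fluorescence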
Hits are given with their value; 0 = inactive; - = no result shown. Most compounds without a hit are left out; they make up all but 3.5% or so of the library.

SMILES | HTRA1 inhibitor | TCR-CD3 inh | SIAE inh | PRMT1 FP inh | ABHD4 inh | rCAG RNA binder
N#Cc1c(C(F)(F)F)cc(-c2ccccc2Cl)[nH]c1=O | 0 | 0 | 0 | 0 | 0 | 37
Oc1[nH]c2ccccc2c1N=Nc1ccccc1Cl | 0 | 0 | 0 | 0 | 0 | 0
CCOc1ccc(-c2nc(C#N)c(NCc3ccc4c(c3)OCO4)o2)cc1 | 0 | 0 | 18 | 0 | 0 | 0
Cc1ccc(C2=Nc3ccccc3SC(c3cccc([N+](=O)[O-])c3)C2)cc1 (stereo not drawn) | 0 | 0 | 0 | 76 | 0 | 0
CC(C)(C)C(=O)O[C@@H]1CCC[C@@]2(C(=O)N(Cc3ccccc3)c3ccccc32)[C@H]1NC(=O)CCc1ccccc1 | - | - | 0 | 0 | 0 | 0
COC(=O)CSc1nnc(-c2cc(-c3ccccc3)n[nH]2)n1N | - | - | 0 | 0 | 0 | 0
Cc1c(C(=O)Nc2ccc(F)cc2)cn2c(nc3ccccc32)c1C#N | 0 | 0 | 0 | 0 | 0 | 0
O=C(NCc1ccco1)c1cnn2c(C(F)(F)F)cc(-c3cccs3)nc12 | 0 | 0 | 0 | 23 | 0 | 0
CCn1c(C)cc(/C=C2/NC(=O)N(CC(=O)Nc3cccc(C)c3)C2=O)c1C | 0 | 0 | 0 | 0 | 0 | 0
O=C(O)c1ccnc(SCC(=O)c2ccccc2)c1 | 0 | 0 | 0 | 23 | 0 | 0
CC1(C(=O)NS(=O)(=O)c2cccc(F)c2)CCN1C(=O)Cc1ccccc1 (stereo not drawn) | - | 0 | 0 | 0 | 0 | 0
COC(=O)[C@]12C[C@H](CC(=O)NCc3cccs3)C(=O)N(CCc3ccc(OC)c(OC)c3)C1=C[C@H](COCc1ccccc1)O[C@@H]2C | - | - | 0 | 0 | 0 | 0
O=C1CSC(=S)N1N=C1CCCCCC1 | 0 | 0 | 0 | 23 | 0 | 0
Nc1cc(-c2ccncc2)c[nH]c1=O | 0 | 0 | 0 | 24 | 0 | 0
CCOC(=O)[C@]12CCCCC/C=C\1N(Cc1ccc(OC)cc1)C(=O)[C@H]2CC(=O)NCCc1ccccc1OC | - | - | 0 | 0 | 0 | 0
Cc1c(/C=N\NC(=O)C2COc3ccccc3O2)c2ccccc2n1C (stereo not drawn) | 0 | 0 | 0 | 0 | 0 | 0
COc1ccc(C2C(C(=O)c3ccco3)=C(O)C(=O)N2c2nnc(C)s2)cc1 (stereo not drawn) | 0 | 0 | 0 | 0 | 0 | 0
CC(COc1cccc(F)c1)CN1CCC(C(O)(c2ccccc2)c2ccccc2)CC1 (stereo not drawn) | - | - | 0 | 0 | 0 | 0
O=C(CCc1c[nH]c2ccccc12)N1CCN(c2ccc(O)cc2)CC1 | 0 | 0 | 0 | 22 | 0 | 0
Cc1ccc(NNS(=O)(=O)c2ccc(C)cc2)cc1 | 0 | 0 | 0 | 64 | 0 | 0
Cc1ccc(CN2C(=O)N/C(=C\c3cccn3-c3cccc(C(=O)O)c3)C2=O)cc1 | 0 | 0 | 0 | 0 | 0 | 47
O=C(NCc1ccco1)C1CCCN(S(=O)(=O)c2ccccc2[N+](=O)[O-])C1 (stereo not drawn) | - | - | 0 | 0 | 0 | 0
COC(=O)[C@@]1(Cc2ccc(F)cc2)[C@H]2c3cc(C(=O)N4CCCC4)n(Cc4ccc(S(C)(=O)=O)cc4)c3C[C@H]2CN1C(=O)c1ccccc1 | - | 0 | 0 | 0 | 0 | 0
COc1ccc(N2CSC3=C(C#N)C(c4ccc(OC)c(OC)c4)CC(=O)N3C2)c(OC)c1 (stereo not drawn) | 0 | 0 | 0 | 47 | 0 | 0
COc1ccc2c(c1)-c1nc(/N=C/c3c(O)ccc4ccccc34)sc1CC2 | 0 | 0 | 0 | 21 | 0 | 0
SMILES | HTRA1 inhibitor | TCR-CD3 inh | SIAE inh | PRMT1 FP inh | ABHD4 inh | rCAG RNA binder
N#CC1=C2SCN(Cc3ccco3)CN2C(=O)CC1c1cccc2ccccc12 (stereo not drawn) | 0 | 0 | 0 | 30 | 0 | 37
CCCCC1=CC2=CC(=O)C(C)(OC(=O)c3cccs3)C(=O)C2=CO1 (stereo not drawn) | 0 | 0 | 0 | 0 | 0 | 37
CCCCCc1ccc(-c2n[nH]c(=O)c3ccccc23)cc1 | - | - | 0 | 0 | 0 | 0
CCCN1CCS(=O)(=O)N(Cc2cn(Cc3ccccc3)nn2)C(C(=O)OC)C1 (stereo not drawn) | - | - | 0 | 0 | 0 | 0
CN(Cc1ccccc1)C(=O)CN1C(=O)NC2(CCCC2)C1=O | 0 | 0 | 0 | 0 | 0 | 0
CCn1cc(C(=O)Nc2ncccc2O)c(=O)c2cc(F)c(N3CCN(C(=O)c4ccco4)CC3)cc21 | 0 | 20 | 0 | 0 | 0 | 0
N#C/C(=C/c1cn(-c2ccccc2)nc1-c1cccc(S(=O)(=O)N2CCOCC2)c1)C(=O)NCc1ccco1 | 0 | 0 | 0 | 23 | 0 | 0
O=C(N/N=C/c1ccco1)c1cc(-c2ccccc2)nc2ccccc12 | 0 | 0 | 0 | 0 | 0 | 0
COc1cc(C(Nc2ccc3c(c2)OCO3)C(=O)NC2CCCCC2)cc(OC)c1OC (stereo not drawn) | 0 | 0 | 0 | 25 | 0 | 0
CCN1CC=C2C(C#N)=C(N)C(C#N)(C#N)C(c3cc(Cl)ccc3Cl)C2C1 (stereo not drawn) | 0 | 0 | 0 | 24.7 | 0 | 0
CCc1ccc2c(c1)C1(NN=C(c3cccc4ccccc34)S1)C(=O)N2 (stereo not drawn) | 55 | 0 | 0 | 0 | 0 | 0
O=C1CSC(=S)N1/N=C/C=C/c1ccccc1 | 0 | 0 | 0 | 21.4 | 0 | 0
CC(=O)/C=C/n1c(=S)oc2ccccc21 | - | 0 | 0 | 23 | 0 | 0
Cc1ccccc1N=Cc1c(O)n(-c2nccs2)c(=O)c2ccccc12 | 0 | 0 | 0 | 0 | 0 | 0
O=C(CSc1nncc(=O)[nH]1)Nc1cccc([N+](=O)[O-])c1 | 0 | 0 | 0 | 33 | 0 | 0
Cc1ccc(-c2cc(C(=O)NN=Cc3cccc(OCc4ccccc4)c3)[nH]n2)cc1C | - | - | 0 | 0 | 0 | 0
C[C@@H]1C[C@@H]2O[C@H]2CCCCC(=O)Cc2cc(O)cc(O)c2C(=O)O1 | - | - | 0 | 0 | 0 | 0
CCCCCNC(=O)C(c1ccc(C(F)(F)F)cc1)n1c(=O)c(-c2ccco2)nc2ccccc21 (stereo not drawn) | - | 0 | 0 | 24.7 | 0 | 0
COC(=O)C(CC(=O)c1ccc(Br)cc1)n1cccn1 (stereo not drawn) | 0 | 0 | 0 | 22.3 | 0 | 0
O=C(NC1CCCCN(Cc2cccc(F)c2)C1=O)c1cccc(F)c1 (stereo not drawn) | - | - | 0 | 0 | 0 | 0
Cc1cc(N2CCN(C(=O)c3ccco3)CC2)c2ccccc2n1 | 0 | 0 | 0 | 0 | 0 | 0
COc1ccc(OC(=O)COc2ccc(C)cc2)cc1 | 0 | 0 | 0 | 0 | 0 | 0
CCN(CC(=O)NCc1cccs1)C(=O)c1ccc(-c2ccc(F)cc2)o1 | 0 | 0 | 0 | 24 | 0 | 0
O=c1oc2cc([N+](=O)[O-])ccc2nc1/C=C(\O)c1cccc(Br)c1 | 0 | 0 | 0 | 0 | 39 | 0
